Screening data (PubChem)
CendR NRP1 mod = alters CendR peptide binding to human NRP-1 | FAM-RPARPAR peptide binding to NRP-1, fluorescence polarization | inhibition, % at 25 µM | 360,000 tested, 0.85% active | AID 602438;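 active means inhibition or corrected inhibition above about 18%, plus a signal ratio from 0.5 to 1.5, limit read from the data, passing the limit was not always enough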
Arrestin-AP2 inh = blocks beta-arrestin peptide binding to AP2 adaptin; 340,000 tested, 0.31% active; inhibition, % at 10 µM; AID 504490; FITC-arrestin peptide / GST-AP2 beads, flow cytometry; AP2 beta2 appendage carries R879A mutation;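 active means inhibition above a set limit, near 3 SD of compounds lacking own fluorescence, cut at about 54% in these data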;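 further: plate controls were DMSO wells for no effect and 5 µM unlabelled arrestin peptide for full effect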
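System: GST-tagged AP2 beta2-adaptin appendage (R879A) on 4 µm glutathione beads / Reagent: FITC-arrestin peptide, 50 nM / Detection: HyperCyt-sampled flow cytometry, FL1 channel, ex 488/em 535 nm / Timing: 12 min plus 1 h, RT / Buffer or medium: PBS plus Tween 20 (0.05%) and BSA (0.1%)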
ADAM17 inh = inhibits human ADAM17; P78536; recombinant ADAM17, EDANS/DABCYL FRET peptide cleavage; inhibition, % at 6.95 µM; 370,000 tested, 0.83% active; AID 720648;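 active means inhibition above the mean of compounds lying between control limits plus 3 SD, set per campaign, cut at about 8.5% in these data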;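 further: 0% = DMSO-only wells as the low control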
CaV13 FRET inh = Disruptors of the CACNA1D IQ motif to Ca2+-dependent inactivation inhibitor domain association, primary screening, Förster resonance energy transfer in intact living …; HEK cells, CFP/YFP FRET ICDI-IQ, plate reader, 10 min; percent FRET-ratio fall versus neutral wells; inhibition, % at 12.3 µM; 340,000 tested, 0.098% active;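 active means mean replicate inhibition of at least 30% and at least 1% of replicates passing that level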;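 further: 0% = median of the neutral control wells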
ADAM10 inh = inhibitors of human ADAM10; recombinant ADAM10, EDANS/DABCYL FRET peptide cleavage, 3 h; 370,000 tested, 0.62% active; O14672; inhibition, % at 7 µM; AID 720582;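 active means inhibition above a per-campaign cutoff equal to the mean of compounds falling between control-based bounds plus 3 SD, cut at about 20% in these data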;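 further: 0% = DMSO wells while the 100% control is not disclosed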
Target sequence (O14672 214-748 limits assumed): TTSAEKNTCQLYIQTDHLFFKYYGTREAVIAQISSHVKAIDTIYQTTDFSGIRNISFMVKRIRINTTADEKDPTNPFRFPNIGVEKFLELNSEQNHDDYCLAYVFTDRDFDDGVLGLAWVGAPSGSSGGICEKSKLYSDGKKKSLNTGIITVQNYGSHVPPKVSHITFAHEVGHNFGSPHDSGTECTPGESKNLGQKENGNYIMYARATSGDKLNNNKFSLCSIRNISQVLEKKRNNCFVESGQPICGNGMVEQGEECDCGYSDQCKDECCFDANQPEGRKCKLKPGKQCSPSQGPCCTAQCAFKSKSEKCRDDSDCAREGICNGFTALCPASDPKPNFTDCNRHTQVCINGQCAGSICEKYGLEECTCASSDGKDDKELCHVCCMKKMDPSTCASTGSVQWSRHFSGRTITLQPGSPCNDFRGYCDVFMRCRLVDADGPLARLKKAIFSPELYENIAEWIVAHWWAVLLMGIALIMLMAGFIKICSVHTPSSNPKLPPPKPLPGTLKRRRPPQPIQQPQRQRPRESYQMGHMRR
FAS TE block = blocks the thioesterase domain of human fatty acid synthase. P49327. recombinant FAS-TE, OMFH fluorogenic substrate, fluorescence endpoint. inhibition, % at 15 µM. 360,000 tested, 0.67% active;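 active means compounds whose normalised, plate-corrected inhibition of enzyme fluorescence in the single-dose primary screen is 50% or more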;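 further: 0% = DMSO with enzyme and 100% = substrate without enzyme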
ADAM10 ctr = inhibits human ADAM10 in ADAM17 exosite counter-screen. inhibition, % at 6.95 µM. shares compounds with ADAM17 inh. 2,900 tested, 47% active. recombinant ADAM10, EDANS/DABCYL FRET peptide cleavage, 3 h;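 active means mean inhibition over the triplicate runs exceeds the activity threshold set in the earlier primary screen, cut at about 20% in these data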;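 further: 0% = DMSO wells and 100% = marimastat wells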
ADAM17 confirm = human ADAM17 inhibition, confirmation | shares compounds with ADAM17 inh | recombinant ADAM17, EDANS/DABCYL QFRET peptide cleavage | inhibition, % at 6.95 µM | 2,900 tested, 65% active | AID 743257;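 active means mean inhibition across replicates above the hit cutoff set in the primary screen, cut at about 8.5% in these data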;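 further: 0% = DMSO wells and 100% = marimastat wells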
Numbers without * were called inactive; i = inactive; . = not tested or not shown. A selection: hits, their analogues and other compounds. The true share with any hit is near 2.9%.

SMILES	CendR NRP1 mod	Arrestin-AP2 inh	ADAM17 inh	CaV13 FRET inh	ADAM10 inh	FAS TE block	ADAM10 ctr	ADAM17 confirm
COc1cccc(NC(=O)c2ccccc2-c2nc(-c3cccc(C)c3)no2)c1	-5	6	9.6*	0	25*	28	26*	15*
COc1ccc(CCNC(=O)c2cc(-c3ccco3)nc3ccccc23)cc1	.	.	9.5*	-9	16	.	i	-271
COc1cccc(-c2cnc(C(O)c3ccc(SC)cc3)[nH]2)c1 (centres undefined)	-9	.	1	-9	10	2	.	.
C=CCCC(=O)N1CCCC(Cc2cccc(Cl)c2)(C(=O)OCC)C1 (centres undefined)	9	-8	9.1*	2	10	5	-6	0
OC(c1ccc(Cl)c(F)c1)c1ncc(-c2ccccc2C(F)(F)F)[nH]1 (centres undefined)	3	.	7	-9	6	-5	.	.
CCCCCC(=O)NC1CCCCN(Cc2ccccc2C)C1=O (centres undefined)	.	.	1	.	3	.	.	.
O=C(/C=C/c1cccs1)Nc1ccc(N2CCOCC2)c(S(=O)(=O)Nc2ccccc2Cl)c1	-10	4	11*	-2	20	27	2	6
CN(C)S(=O)(=O)c1ccc(NC(=O)COC(=O)CC2CC3CCC2C3)cc1 (centres undefined)	-8	3	8.6*	1	13	40	20*	14*
Cc1ccc(NS(=O)(=O)c2cc([N+](=O)[O-])ccc2NNC(=S)Nc2cc(C)ccc2C)c(C)c1	-51	-2	10*	-4	20*	20	34*	22*
O=c1c2ccccc2nc2n1C(CSc1ccccc1)CS2 (centres undefined)	20	3	-4	-3	-11	-4	.	.
Cn1cc(C2(c3c[nH]c4ccccc34)CCN(C(=O)OC(C)(C)C)CC2)c2ccccc21	.	.	11*	.	10	.	3	7
Cc1cccc(Nc2ncccc2C(=O)NCc2cccs2)c1C	-4	8	10*	-6	16	21	27*	15*
Cc1ccc(C(=O)c2ccccc2C(=O)OCC(=O)Nc2ccc(SC(F)F)cc2)cc1	-15	11	13*	-3	18	35	35*	18*
CN(Cc1ccccn1)C(=O)C1CCC(=O)N(Cc2cccc(F)c2)C1 (centres undefined)	10	-8	1	-3	0	-4	.	.
C[C@H](CO)N1C[C@H](C)[C@@H](CN(C)Cc2ccccc2)Oc2c(NS(=O)(=O)c3ccc(F)cc3)cccc2C1=O	15	-7	0	-6	4	-7	.	.
O=C1C=C(O)CC(c2ccc(Cl)cc2)C1 (centres undefined)	-15	-2	-4	-4	8	1	.	.
COC(=O)[C@]12C[C@H](CC(=O)NCC3CCCCC3)C(=O)N(CCc3ccc(OC)c(OC)c3)C1=C[C@H](C(C)(C)C)O[C@@H]2C	.	.	9.7*	-6	7	.	19	11*
COc1ccc(Oc2ccc(/C=C/C(=O)c3ccc(O)cc3)cc2[N+](=O)[O-])cc1	-10	-4	9.6*	-2	16	-41	38*	22*
CCOC(=O)c1c(C)nc2sc3c(=O)n(-c4ccc(C(C)=O)cc4)cnc3c2c1-c1ccc(OC)cc1	13	-3	-5	.	-1	38	.	.
O=[N+]([O-])c1ccc(O)c(/C=N/n2cnnc2)c1	3	19	9.2*	-6	15	-4	11	5
CCN(CC(=O)Nc1c(F)cccc1F)C(=O)c1cccc(S(=O)(=O)N2CCCc3ccccc32)c1	13	15	-1	-19	-13	9	.	.
O=C(Nc1cc(S(=O)(=O)N2CCCCCC2)ccc1OCC(F)(F)F)c1ccc(=O)[nH]c1	-15	-5	0	-2	-14	-2	.	.
